Test results reported in ChEMBL document CHEMBL1275345, “Pyrazolo[1',5':1,6]pyrimido[4,5-d]pyridazin-4(3H)-ones as selective human A(1) adenosine receptor ligands” (Bioorg Med Chem, 2010).
Calls of active or inactive are those of the source. The rule behind the calls is not given here.

Legend:
Adenosine receptor A2a [1] = target: T1, Adenosine receptor A2a (Homo sapiens, UniProt P29274); experiment: Displacement of [3H]ZM241385 from human adenosine A2a receptor expressed in HeLa cells at 10 uM after 30 mins; assay type: cell-based
Method in brief: (§1)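 [3H]ZM241385 specific binding in HeLa cells expressing human A2A receptor. Incubation at 25 °C for 30 min, followed by filtration and beta scintillation counting. Output is Ki (nM) or % inhibition at the single test concentration. Values are means of four separate assays, each performed in triplicate.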

[2] = target: T2, Adenosine receptor A2b (Homo sapiens) (UniProt P29275); experiment: Displacement of [3H]DPCPX from human adenosine A2b receptor expressed in HEK293 cells at 10 uM after 30 mins; assay type: cell-based
T2 sequence (whole entry): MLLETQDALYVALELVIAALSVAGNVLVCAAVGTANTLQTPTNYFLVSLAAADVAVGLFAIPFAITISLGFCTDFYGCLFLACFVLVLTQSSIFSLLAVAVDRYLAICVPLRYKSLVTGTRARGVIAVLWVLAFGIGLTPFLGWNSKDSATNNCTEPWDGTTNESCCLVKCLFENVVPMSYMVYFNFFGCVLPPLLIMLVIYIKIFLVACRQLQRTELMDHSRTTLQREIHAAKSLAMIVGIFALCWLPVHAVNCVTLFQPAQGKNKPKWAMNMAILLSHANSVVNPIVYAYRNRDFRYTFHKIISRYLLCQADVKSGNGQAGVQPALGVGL
Method in brief: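 Human A2B receptor expressed in HEK-293 cells, with displacement of [3H]DPCPX. Incubated at 25 °C for 30 min, then filtered and counted by beta scintillation. Reported as Ki (nM) or percentage inhibition at the single test concentration. Means of four independent assays, each run in triplicate.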

Adenosine receptor A1 = target: T3, Adenosine receptor A1 (Homo sapiens, UniProt P30542); experiment: Displacement of [3H]DPCPX from human adenosine A1 receptor expressed in CHO-A1 cells after 60 mins; assay type: cell-based
T3 sequence (P30542 whole entry): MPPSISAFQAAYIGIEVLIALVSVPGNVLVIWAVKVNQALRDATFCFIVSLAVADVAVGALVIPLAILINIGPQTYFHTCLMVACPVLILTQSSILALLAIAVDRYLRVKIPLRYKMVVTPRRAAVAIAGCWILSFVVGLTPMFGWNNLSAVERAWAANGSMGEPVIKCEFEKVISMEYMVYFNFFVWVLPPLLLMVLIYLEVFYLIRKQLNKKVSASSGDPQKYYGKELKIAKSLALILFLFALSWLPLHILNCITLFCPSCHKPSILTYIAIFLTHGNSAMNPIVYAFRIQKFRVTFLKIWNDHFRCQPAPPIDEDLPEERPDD
Method in brief: (§2)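 Competition binding on membranes from CHO cells expressing human A1 receptor, labelled with 2 nM [3H]DPCPX. Non-specific binding defined with (R)-PIA. Incubation at 25 °C for 60 min, then filtration and beta scintillation counting. Result given as Ki (nM) or % inhibition at the single test concentration. Means of four separate assays, each in triplicate.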

[3] = target: T4, Adenosine receptor A3 (Homo sapiens) (UniProt P0DMS8); experiment: Displacement of [3H]NECA from human adenosine A3 receptor expressed in HeLa cells at 10 uM after 180 mins; assay type: cell-based
T4 sequence (whole entry): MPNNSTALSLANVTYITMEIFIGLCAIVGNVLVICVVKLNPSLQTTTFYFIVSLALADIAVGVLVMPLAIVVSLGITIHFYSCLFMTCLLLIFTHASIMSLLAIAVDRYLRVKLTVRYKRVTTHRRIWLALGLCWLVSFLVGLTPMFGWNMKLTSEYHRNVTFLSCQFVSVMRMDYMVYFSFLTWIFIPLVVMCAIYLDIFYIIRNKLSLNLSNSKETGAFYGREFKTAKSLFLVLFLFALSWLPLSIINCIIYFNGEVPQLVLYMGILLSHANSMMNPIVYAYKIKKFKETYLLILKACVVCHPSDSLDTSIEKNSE
Method in brief: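 HeLa cells expressing human A3 receptor, with displacement of [3H]NECA. Incubated at 25 °C for 180 min, then filtered and counted by beta scintillation. Ki (nM) or percentage inhibition at the single test concentration. Means of four assays, each in triplicate.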

Adenosine receptor A2a [4] = target: T1, Adenosine receptor A2a; experiment: Displacement of [3H]ZM241385 from human adenosine A2a receptor expressed in HeLa cells after 30 mins; assay type: cell-based; method in brief: as §1
Homo sapiens = species: Homo sapiens; experiment: Selectivity ratio of Ki for human adenosine A2a receptor to Ki for human A1 receptor
[5] = target: T5, Adenosine receptor A1 (Homo sapiens) (UniProt P30542); experiment: Displacement of [3H]DPCPX from human adenosine A1 receptor expressed in CHO-A1 cells at 10 uM after 60 mins; assay type: cell-based; method in brief: as §2
T5 sequence (whole entry): T3 sequence (P30542 whole entry)

[6] = target: cGMP-specific 3',5'-cyclic phosphodiesterase (Homo sapiens) (UniProt O76074); experiment: Inhibition of human platelets PDE5 at 2 uM
Method in brief: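 PDE5 came from human platelet lysate (10⁹ platelets): the supernatant was fractionated on a Mono-Q ion-exchange column. Activity was measured with a two-step cyclic nucleotide phosphodiesterase procedure. Compounds were tested at a single concentration and the result given as % inhibition.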

T1 sequence (P29274 whole entry): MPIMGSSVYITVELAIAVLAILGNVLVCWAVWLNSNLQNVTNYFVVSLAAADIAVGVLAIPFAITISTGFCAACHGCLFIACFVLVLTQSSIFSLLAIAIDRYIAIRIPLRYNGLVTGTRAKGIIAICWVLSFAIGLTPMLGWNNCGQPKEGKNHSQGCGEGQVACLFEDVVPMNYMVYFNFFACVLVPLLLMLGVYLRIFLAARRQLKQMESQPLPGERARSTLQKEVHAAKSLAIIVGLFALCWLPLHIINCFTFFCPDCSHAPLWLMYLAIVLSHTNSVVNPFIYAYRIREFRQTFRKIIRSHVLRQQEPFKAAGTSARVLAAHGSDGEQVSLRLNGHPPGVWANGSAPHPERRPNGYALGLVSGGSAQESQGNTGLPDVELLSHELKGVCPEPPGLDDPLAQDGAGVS

| Compound | inhibition (Adenosine receptor A2a [1]) | inhibition [2] | Ki (Adenosine receptor A1) [nM] | inhibition [3] | Ki (Adenosine receptor A2a [4]) [nM] | Ratio Ki (Homo sapiens) | inhibition [5] [%] | inhibition [6] [%] |
| --- | --- | --- | --- | --- | --- | --- | --- | --- |
| O=c1c2ncn3nc(-c4ccccc4)cc3c2c(-c2cccnc2)nn1Cc1ccccc1 |  | inactive | 11.4 | inactive | 805 | 71 |  |  |
| O=c1c2ncn3nc(-c4ccsc4)cc3c2c(-c2cccc(F)c2)nn1Cc1ccccc1 | inactive | inactive | 189 | inactive |  |  |  |  |
| O=c1c2ncn3nc(-c4ccccc4)cc3c2c(-c2ccncc2)nn1Cc1ccccc1 |  | inactive | 10.2 | inactive | 67.9 | 7 |  |  |
| O=c1c2ncn3nc(-c4ccsc4)cc3c2c(-c2ccc(F)cc2)nn1Cc1ccccc1 | inactive | inactive | 123 | inactive |  |  |  |  |
| Fc1ccc(-c2nnc(Cl)c3ncn4nc(-c5ccccc5)cc4c23)cc1 | inactive | inactive |  | inactive |  |  | < 50 |  |
| Cc1nn(Cc2ccccc2)c(=O)c2nnn3nc(-c4ccccc4)cc3c12 | < 50% | < 50% |  | < 50% |  |  | < 50 |  |
| Cc1nn(C(C)c2ccccc2)c(=O)c2ncn3nc(-c4ccccc4)cc3c12 (stereo unspecified) | < 50% | < 50% | 475 | < 50% |  |  |  |  |
| O=c1c2ncn3nc(-c4ccccc4)cc3c2c(-c2ccc(F)cc2)nn1Cc1ccccc1 | inactive | inactive | 252 | inactive |  |  |  |  |
| O=c1c2nc(C(F)(F)F)n3nc(-c4ccccc4)cc3c2c(-c2ccc(F)cc2)nn1Cc1ccccc1 | inactive | inactive |  | inactive |  |  | < 50 |  |
| Cc1nc2c(SCc3ccccc3)nnc(-c3ccncc3)c2c2cc(-c3ccccc3)nn12 | < 50% | inactive |  | inactive |  |  | < 50 |  |
| CCc1nc2c(=O)n(C(C)c3ccccc3)nc(C)c2c2cc(-c3ccccc3)nn12 (stereo unspecified) | < 50% | < 50% | 2380 | < 50% |  |  |  |  |
| Cc1nc2c(=O)n(Cc3ccccc3)nc(-c3cccc(F)c3)c2c2cc(-c3ccsc3)nn12 | inactive | inactive |  | inactive |  |  | < 50 |  |
| Cc1nn(Cc2ccccc2)c(=O)c2ncn3nccc3c12 | < 50% | < 50% |  | < 50% |  |  | < 50 |  |
| O=c1c2ncn3nc(-c4ccccc4)cc3c2c(-c2cccc(F)c2)nn1Cc1ccccc1 | inactive | inactive | 92.7 | inactive |  |  |  |  |
| Cc1nn(Cc2ccccc2)c(=O)c2nc(C)n3nccc3c12 | < 50% | < 50% |  | < 50% |  |  | < 50 |  |
| CCc1nc2c(=O)n(Cc3ccccc3)nc(-c3cccc(F)c3)c2c2cc(-c3ccsc3)nn12 | inactive | inactive |  | inactive |  |  | < 50 |  |

The remaining lines, values ahead:

| inhibition (Adenosine receptor A2a [1]) | inhibition [2] | Ki (Adenosine receptor A1) [nM] | inhibition [3] | Ki (Adenosine receptor A2a [4]) [nM] | Ratio Ki (Homo sapiens) | inhibition [5] [%] | inhibition [6] [%] | Compound |
| --- | --- | --- | --- | --- | --- | --- | --- | --- |
| inactive | inactive | 3240 | inactive |  |  |  |  | Cc1nc2c(=O)n(Cc3ccccc3)nc(-c3cccc(F)c3)c2c2cc(-c3ccccc3)nn12 |
| inactive | inactive |  | inactive |  |  | < 50 |  | CC(C)c1nc2c(=O)n(Cc3ccccc3)nc(-c3ccccc3)c2c2cc(-c3ccccc3)nn12 |
|  | inactive | 28.3 | inactive | 772 |  |  |  | CCCc1nc2c(=O)n(Cc3ccccc3)nc(-c3ccncc3)c2c2cc(-c3ccccc3)nn12 |
|  | inactive | 192 | inactive | 5190 |  |  |  | CC(C)c1nc2c(=O)n(Cc3ccccc3)nc(-c3ccncc3)c2c2cc(-c3ccccc3)nn12 |
| inactive | inactive |  | inactive |  |  | < 50 |  | CCc1nc2c(=O)n(Cc3ccccc3)nc(-c3ccc(F)cc3)c2c2cc(-c3ccccc3)nn12 |
|  | inactive | 47.4 | inactive | 2110 |  |  | 29.7 | Cc1nc2c(=O)n(Cc3ccccc3)nc(-c3cccnc3)c2c2cc(-c3ccccc3)nn12 |
|  | inactive | 43.6 | inactive | 501 |  |  | 5.7 | Cc1nc2c(=O)n(Cc3ccccc3)nc(-c3ccncc3)c2c2cc(-c3ccccc3)nn12 |
| inactive | inactive | 1590 | inactive |  |  |  |  | Cc1nc2c(=O)n(Cc3ccccc3)nc(-c3ccccc3)c2c2cc(-c3ccccc3)nn12 |
| inactive | inactive | 2440 | inactive |  |  |  |  | CCc1nc2c(=O)n(Cc3ccccc3)nc(-c3ccccc3)c2c2cc(-c3ccccc3)nn12 |
| inactive | inactive | 1430 | inactive |  |  |  |  | O=c1c2ncn3nc(-c4ccccc4)cc3c2c(-c2ccccc2)nn1Cc1ccccc1 |
|  | inactive | 71.8 | inactive | 2490 |  |  |  | CCc1nc2c(=O)n(Cc3ccccc3)nc(-c3ccncc3)c2c2cc(-c3ccccc3)nn12 |
|  | inactive | 267 | inactive | 572 |  |  |  | Cc1nc2c(=S)n(Cc3ccccc3)nc(-c3ccncc3)c2c2cc(-c3ccccc3)nn12 |
| inactive | inactive |  | inactive |  |  | < 50 |  | Cc1nc2c(=O)n(Cc3ccccc3)nc(-c3ccc(F)cc3)c2c2cc(-c3ccccc3)nn12 |
|  | < 50% | 1620 | < 50% | 3150 |  |  |  | Cc1nc2c(=O)n(Cc3ccccc3)nc(Cl)c2c2cc(-c3ccccc3)nn12 |
| inactive | inactive | 563 | inactive |  |  |  |  | CCCc1nc2c(=O)n(Cc3ccccc3)nc(-c3ccccc3)c2c2cc(-c3ccccc3)nn12 |
| < 50% | inactive | 180 | inactive |  |  |  | 32.8 | CCc1nc2c(=O)n(Cc3ccccc3)nc(-c3cccnc3)c2c2cc(-c3ccccc3)nn12 |
| < 50% | < 50% | 3250 | < 50% |  |  |  |  | Cc1nn(Cc2ccccc2)c(=O)c2nc(C)n3nc(-c4ccccc4)cc3c12 |
| inactive | inactive |  | inactive |  |  | < 50 |  | CCc1nc2c(=O)n(Cc3ccccc3)nc(-c3cccc(F)c3)c2c2cc(-c3ccccc3)nn12 |
